Screening data deposited in PubChem BioAssay by Johns Hopkins Ion Channel Center.
Hits are enriched below; roughly 3.5% of the tested compounds scored in any of these assays.
MrgX1 allo act = allosterically activates human MrgX1 receptor signaling. Q96LB2. MrgX1-HEK293, Fluo-4 calcium flux, FDSS; active compounds read high. B-score at 10 µM. hit rate 0.63% among 310,000;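 active = plate-corrected calcium response at least 3 library SD above typical, normal starting fluorescence, not activating the receptor alone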;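 also: compound read alongside a low EC10 to EC30 dose of BAM8-22 agonist; peak minus trough fluorescence over baseline measured at the second addition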
Target sequence (Q96LB2 whole entry, looked up): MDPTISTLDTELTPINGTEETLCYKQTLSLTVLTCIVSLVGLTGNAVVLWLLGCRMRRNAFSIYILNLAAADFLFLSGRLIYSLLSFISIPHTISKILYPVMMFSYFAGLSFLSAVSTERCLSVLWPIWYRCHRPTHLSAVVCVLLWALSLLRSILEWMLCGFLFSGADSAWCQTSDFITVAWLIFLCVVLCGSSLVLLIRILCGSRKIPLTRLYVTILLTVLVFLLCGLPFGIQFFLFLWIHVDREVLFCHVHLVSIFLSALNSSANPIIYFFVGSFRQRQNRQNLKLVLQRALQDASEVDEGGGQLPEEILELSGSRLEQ
MrgX1 agonist = agonists of human MrgX1 receptor; Q96LB2; hit rate 0.44% among 310,000; MrgX1-HEK293 cells, Fluo-4 calcium fluorescence, agonist mode; active compounds read high; B-score at 10 µM;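 active = calcium response B-score plate-corrected fluorescence ratio at least 3 library SD, with starting fluorescence B-score inside 5 SD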
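Material: MrgX1-expressing HEK293 cells / Dosing: compound as first of three additions / Incubation: overnight seeding, then 1 h dark dye loading / Signal: Fluo-4 NW calcium fluorescence / Evaluation: B-scored fluorescence response ratio / Benchmarks: positive and negative control wells on each plate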
MrgX1 antagonist = human MrgX1 receptor antagonism, primary screen. Q96LB2. MRGX1-HEK293 calcium flux, Fluo-4, BAM8-22 antagonism; active compounds read low. B-score at 10 µM. hit rate 1.3% among 310,000. AID 588676;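 active = calcium-response B-score plate-corrected more than 3 library SD below zero, starting fluorescence within 5 deviations, no agonist response on first addition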;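 also: peak minus trough fluorescence over baseline after final BAM8-22 challenge near maximal dose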
RGS4 pot = potentiators or activators of RGS4 | HEK293 M3R/inducible RGS4, carbachol calcium flux Fluo4; active compounds read low | B-score at 10 µM | hit rate 0.92% among 310,000 | AID 463111;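 active = B-score of the integrated calcium signal more than 4 SD below the library mean, with starting fluorescence not abnormally high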;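 also: negative B-score means reduced calcium response which marks RGS4 activation or potentiation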
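Assay system: Inducible-RGS4 HEK293 cells carrying M3 receptor | Schedule: Compound preincubation 20 min at room temperature before agonist | Signal: Kinetic calcium fluorescence imaging with Fluo4-AM dye, 2 µM | Read-out basis: B score from integrated fluorescence ratio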
RGS4 block = human RGS4 inhibition | B-score at 10 µM | hit rate 0.45% among 310,000 | AID 463165 | P49798 | HEK293 M3R/RGS4 inducible, Fluo-4 calcium flux; active compounds read high; triggered by carbachol at its EC20;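 active = B-score, a plate-corrected calcium signal, over three deviations above library mean, with baseline fluorescence within five deviations of library mean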;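 also: RGS4 expression induced by doxycycline in cells with stable M3 receptor; B-score is computed from the integrated fluorescence ratio over baseline after carbachol; higher B-score means a larger calcium signal and so more RGS4 inhibition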
Target sequence (P49798 whole entry, looked up): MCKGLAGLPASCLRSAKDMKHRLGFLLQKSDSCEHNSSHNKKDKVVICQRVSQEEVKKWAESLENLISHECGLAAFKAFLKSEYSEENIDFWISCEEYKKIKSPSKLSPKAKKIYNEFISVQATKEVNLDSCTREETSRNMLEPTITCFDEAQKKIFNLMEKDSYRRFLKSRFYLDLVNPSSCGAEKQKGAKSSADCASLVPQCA
RGS4 inh valid = RGS4 inhibitor validation | shares compounds with RGS4 block | HEK293 M3R/RGS4, carbachol calcium Fluo-4 fluorescence; carbachol added at its EC20; 0 = buffer wells, 100 = carbachol control | calcium response, % at 10 µM | hit rate 65% among 1,700 | AID 492999;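 active = duplicate-averaged calcium response above the buffer-only control mean plus 5 SD of those controls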;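 also: integrated fluorescence ratio F max minus min over baseline F0; higher response in RGS4-induced cells means RGS4 inhibition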
M3R Ca ctr = counter-screen for RGS4 inhibitors: effect in non-induced cells; shares compounds with RGS4 block; hit rate 20% among 1,900; activity (percent), % at 10 µM; HEK293 M3R non-induced, carbachol calcium Fluo-4; submaximal (EC20) carbachol stimulus; buffer wells 0%, carbachol control wells 100%; call rule not given here;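 also: RGS4 induction absent so cells express M3R without RGS4; higher means more calcium signal and flags a non-specific hit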
RGS4 inh ctr2 = second RGS4 inhibitor counter-screen in uninduced cells lacking carbachol | shares compounds with RGS4 block | HEK293 M3R/RGS4 non-induced, Fluo-4 calcium, no carbachol; normalised: buffer wells 0%, carbachol wells 100% | calcium response (agonist-mode artifact), % at 10 µM | hit rate 22% among 1,900 | AID 493001;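 active = duplicate-averaged calcium rise in uninduced cells above buffer wells' mean plus 5 SD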
The depositor's hits bear a star; i = inactive; / = no result shown.

SMILES	MrgX1 allo act	MrgX1 agonist	MrgX1 antagonist	RGS4 pot	RGS4 block	RGS4 inh valid	M3R Ca ctr	RGS4 inh ctr2
CC(NC(=O)c1ccco1)c1nc(-c2ccccc2)no1 (stereo unspecified)	i	i	i	i	i	/	/	/
COc1ccccc1/C=C/C=N/n1c(-c2cc(C)[nH]n2)n[nH]c1=S	i	i	i	i	i	/	i	i
COc1ccc(C(C[N+](=O)[O-])c2c(C)[nH]n(-c3ccccc3)c2=O)cc1 (stereo unspecified)	i	39.9*	i	i	28.5*	54.0%*	84.5%*	21.0%*
COc1ccc(C2C3=C(CCCC3=O)NC3=C2C(=O)c2ccccc23)cc1 (stereo unspecified)	i	i	i	i	10.6*	i	i	i
CC(=O)Nc1ccc(NC(=O)CSc2nnc(C)n2-c2ccccc2)cc1	i	i	i	i	i	/	/	/
O=C(Cn1sc2ccccc2c1=O)N1CCN(C(=O)c2ccco2)CC1	i	i	i	i	i	/	/	/
COc1cccc(C(C[N+](=O)[O-])c2c(C)[nH]n(-c3ccccc3)c2=O)c1 (stereo unspecified)	i	49.6*	i	i	14.9*	6.0%*	i	10.5%*
COc1ccc(-n2c(SCC(=O)NCC3CCCO3)nc3c([nH]c4ccccc43)c2=O)cc1 (stereo unspecified)	i	i	i	i	i	/	/	/
CCn1c(=O)c2cc(C(=O)N(C)c3ccc(OC)cc3OC)sc2c2ccccc21	i	i	i	i	i	/	/	/
CCOC(=O)[C@@H]1[C@H]2COc3ccccc3[C@@H]2N2C(=O)N(c3ccccc3)C(=O)[C@@]12C	i	i	i	i	i	i	i	i
Cc1sc(C(C2C(=O)CC(C)(C)CC2=O)C2C(=O)CC(C)(C)CC2=O)cc1[N+](=O)[O-]	i	i	i	i	24*	90.0%*	49.5%*	62.0%*
N#Cc1c(Cl)c(Cl)c2nnc(-c3ccc(Br)cc3)n2c1Cl	i	i	i	i	6.01*	8.0%*	i	11.0%*
COCCNC(=S)N(CCCO)Cc1cc2cc3c(cc2[nH]c1=O)OCCO3	i	i	i	i	i	i	i	i
COc1ccc(NC(=O)/C(C#N)=C/c2ccc(Sc3nncn3C)c([N+](=O)[O-])c2)cc1	i	i	i	i	6.85*	18.5%*	i	i
Cc1cc(N)n2nc(C)c(-c3ccc(Cl)cc3)c2n1	i	i	i	i	7.77*	10.5%*	i	i
CN(C)/N=C/c1ccc(P(c2ccc(/C=N/N(C)C)o2)c2ccc(/C=N/N(C)C)o2)o1	i	i	i	i	i	/	/	/
COc1cccc(CN2CC(C(=O)NC3CCCCCC3)CCC2=O)c1 (stereo unspecified)	i	i	i	i	i	/	/	/
CCN(CC(=O)Nc1cccc(S(=O)(=O)N2CCOCC2)c1)Cc1ccccc1	i	i	i	i	i	/	/	/
COc1ccc(/C=C/C(=O)c2c(O)ccc3c(C)cc(=O)oc23)cc1	i	i	i	i	i	i	i	i
COc1ccc(C(=O)N(C)Cc2ccon2)cc1OC1CCN(C(C)C)CC1	i	i	i	i	i	/	/	/
C=CCNc1nnc(SC2CC(=O)N(c3ccc(OCCC)cc3)C2=O)s1 (stereo unspecified)	i	i	i	i	i	i	i	i
O=C(Cn1ccc(C(F)(F)F)n1)N=Nc1c(O)[nH]c2ccc(Br)cc12	i	i	i	i	4.74*	32.5%*	i	i
CCn1c2ccccc2c2cc(/C=N/NC(=O)c3ccc(O)cc3)ccc21	i	i	-6.27*	i	i	/	i	i
CCCCCOc1ccc(Br)cc1CSC(=N)N	/	/	/	i	i	/	/	/
CCCC(C)c1nnc(NC(=O)C2CC(=O)N(CCc3ccc(F)cc3)C2)s1 (stereo unspecified)	i	i	i	i	i	/	/	/
SMILES	MrgX1 allo act	MrgX1 agonist	MrgX1 antagonist	RGS4 pot	RGS4 block	RGS4 inh valid	M3R Ca ctr	RGS4 inh ctr2
COc1ccc(-c2csc(Nc3ccc(S(=O)(=O)Nc4cc(C)on4)cc3)n2)cc1C	i	i	i	i	13.3*	i	46.5%*	i
CCOC(=O)[C@@H]1[C@H]2COc3ccccc3[C@@H]2N2C(=O)N(c3ccc(C)cc3)C(=O)[C@]12C	i	i	i	i	i	/	i	i
O=C(NCCOc1ccccc1)C1CCC(=O)N(CCN2CCOCC2)C1 (stereo unspecified)	i	i	i	i	i	/	/	/
CCC(=O)Nc1ccc2c(c1)nc(CCNC(=O)c1ccco1)n2C	i	i	i	i	i	/	i	i
CCn1c2ccccc2c2cc(/C=N/NC(=O)c3cc(O)cc(O)c3)ccc21	i	i	i	i	8.96*	42.5%*	31.0%*	i
CCOC(=O)[C@@H]1[C@H]2COc3ccccc3[C@H]2N2C(=O)N(c3ccc(F)cc3)C(=O)[C@]12C	i	i	i	i	i	i	i	i
Cc1cccc(N2C(=O)/C(=C\c3ccc(C(=O)O)cc3)c3ccccc3C2=O)c1	i	i	i	i	10.3*	37.5%*	i	i
Cc1ccccc1C(=O)Nc1ccc2c(c1)nc(CCNC(=O)c1ccco1)n2C	i	i	i	i	i	/	/	/
Cc1cc(NS(=O)(=O)c2ccc(Nc3nc(-c4ccc(O)cc4)cs3)cc2)no1	i	i	i	i	i	/	i	i
C(=N\Nc1nc(-c2ccccc2)cs1)/c1cccnc1	i	i	i	i	i	i	i	i
CCOC(=O)/C(=C/c1ccc(OC(=O)c2ccccc2)cc1)C(C)=O	i	i	i	i	i	/	i	8.5%*
CC[n+]1c(C)sc2cc(C)ccc21	i	i	i	i	i	/	/	/
N#Cc1ccc(NC(=O)Cn2cnc(S(=O)(=O)N3CCCCC3)c2)cc1	i	i	i	i	i	/	/	/
Cc1[nH]n(-c2ccc(Cl)cc2)c(=O)c1C=Nc1ccc(S(=O)(=O)N2CCOCC2)cc1	i	i	i	i	6.27*	31.5%*	55.0%*	i
CCOc1cccc(C(=O)Nc2ccccc2C(=O)N2CCN(C)CC2)c1	i	i	i	i	i	/	/	/
